From PubChem
JMJD2C inh: inhibitors of human GASC-1 (JMJD2C) demethylase. Q9H3R0. GST-JMJD2C(1-420) H3K9me3 demethylation, DELFIA europium. inhibition, % at 2.35 µM. hit rate 0.069% among 330,000;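 active = more than half of a compound's replicate wells show inhibition beyond 50%, single wells judged on their own value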;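 also: signal counts dimethyl H3K9 product captured on neutravidin plate; 0% = median of DMSO wells and 100% = 0.3 times that DMSO median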
GRK2 aptamer HTS: inhibitors of human GRK2 displacing RNA aptamer; inhibition of aptamer binding, % at 10 µM; bead flow cytometry, FAM-aptamer displacement from GRK2; hit rate 0.59% among 330,000; AID 488847;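 active = inhibition of aptamer binding above 40%, roughly 3 SD of noise, on plates passing a quality check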;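 also: median bead fluorescence of bound FAM aptamer so fluorescent compounds give negative values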
procasp3 activ: activators of human procaspase-3; hit rate 0.11% among 330,000; recombinant procaspase-3 D3A, Ac-DEVD-pNA absorbance 405 nm; activation, % at 8.5 µM;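 active = activation above the mean of all tested compounds plus 3 SD, cut at about 21% in these data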;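 also: 0% = DMSO alone and 100% = DMSO wells spiked with extra 5 µM PC-3 D3A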
Target sequence (P42574 whole entry D9A/D28A/D175A): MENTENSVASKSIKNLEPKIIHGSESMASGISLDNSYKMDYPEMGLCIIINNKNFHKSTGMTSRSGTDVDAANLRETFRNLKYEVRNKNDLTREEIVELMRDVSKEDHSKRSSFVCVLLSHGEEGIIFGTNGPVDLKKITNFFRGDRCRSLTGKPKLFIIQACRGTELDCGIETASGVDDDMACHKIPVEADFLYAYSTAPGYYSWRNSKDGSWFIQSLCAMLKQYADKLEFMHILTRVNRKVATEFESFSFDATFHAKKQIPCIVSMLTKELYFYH
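Assay system: Autoprocessing-dead procaspase-3 D3A mutant enzyme; also added: Ac-DEVD-pNA; doses: one concentration, 8.5 µM nominal, 0.8% DMSO; times: 1 h compound preincubation, 2 h substrate hydrolysis at 25 °C; technique: 405 nm absorbance of p-nitroaniline, reads at 0 and 120 min; measure: % activation between DMSO and enzyme-spiked controls; repeats: single replicate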
Lipid droplet: hepatic lipid droplet formation modulation | AML12 mouse hepatocytes, oleate lipid droplets, BODIPY imaging | inhibition, % at 6.5 µM | hit rate 0.4% among 240,000 | AID 1656;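 active = lipid droplet intensity inhibited by at least 50%, with more than 500 cells counted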
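Technique: fluorescence imaging, 20x objective, two fields per well / Assay system: AML12 hepatocytes (mouse) / Measure: % inhibition of lipid droplet signal / Doses: 6.5 µM single-point dosing / Incubation: overnight exposure / Reagent: 100 µM oleic acid challenge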
procasp7 counter: activates human procaspase-7, counter-screen for procaspase-3 activators | activation, % at 8.5 µM | hit rate 0.093% among 330,000 | recombinant procaspase-7, Ac-DEVD-pNA absorbance 405 nm; D23A/D198A/D206A triple mutant, cannot self-cleave; scale: DMSO 0, 5 µM enzyme 100 | P55210;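 active = percent activation above the screen-wide mean plus 3 SD, cut at about 25% in these data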
Target sequence (P55210 whole entry D23A/D198A/D206A): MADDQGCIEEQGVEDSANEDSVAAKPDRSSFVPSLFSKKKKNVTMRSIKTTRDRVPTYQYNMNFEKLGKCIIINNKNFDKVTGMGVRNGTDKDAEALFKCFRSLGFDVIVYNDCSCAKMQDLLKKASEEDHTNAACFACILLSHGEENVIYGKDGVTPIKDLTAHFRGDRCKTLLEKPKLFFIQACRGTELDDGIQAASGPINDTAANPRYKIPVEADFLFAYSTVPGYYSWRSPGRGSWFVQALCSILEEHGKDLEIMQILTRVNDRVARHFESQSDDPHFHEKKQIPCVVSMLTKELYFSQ
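Assay system – Uncleavable procaspase-7 mutant enzyme · Quantity – 2 µM procaspase-7 mutant as dispensed · Times – 1 h preincubation, 2 h reaction · Dosing – single nominal 8.5 µM compound dose, 0.8% DMSO final · Buffer or medium – Zinc-free 50 mM HEPES buffer, pH 7.4, with NaCl and Triton X-100 · Detection – Epi-absorbance of released pNA at 405 nm, two timepoints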
VLA-4 inh: inhibition in a human VLA-4 binding assay; P13612; hit rate 0.2% among 330,000; AID 2557; VLA-4 expressing cells, ligand binding flow cytometry; inhibition, % (about 7 µM as worked out from the volumes in the protocol); in the data active = inhibition above about 50%
GRK2 inh confirm: human GRK2 inhibition confirmation, cherry pick 1; shares compounds with GRK2 aptamer HTS; bead-bound GRK2, FAM-aptamer displacement, flow cytometry; aptamer displacement, % at 10 µM; hit rate 4% among 2,000; AID 504451;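 active = aptamer displacement above 40%, near three times the noise of non-fluorescent compounds, on plates passing quality checks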;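 also: negative values mostly reflect intrinsic compound fluorescence rather than true enhancement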
Aptamer quench: fluorescent aptamer quenching in GRK2 counter-screen dose response | shares compounds with GRK2 aptamer HTS | Fluorescent RNA aptamer beads, flow cytometry; stronger effect = higher value | fluorescence change (kMESF span), kMESF (no concentration beside the values) | 110 tested, under 10 active | AID 504521;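 active = compounds whose bead fluorescence drops by more than 37 kMESF across the dose range, marking them as dye quenchers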
Aptamer quench SP: aptamer fluorescence quenching in GRK2 counter-screen; 2,000 tested, under 10 active; fluorescence response (% of DMSO), % at 10 µM; Carboxyfluorescein RNA aptamer on beads, flow cytometry quenching; stronger effect = lower value; shares compounds with GRK2 aptamer HTS;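 active = compounds that quench the bead-bound fluorescent RNA probe, cutting fluorescence to under half of the solvent control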;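 also: counterscreen run without GRK2 so only probe quenching by compound is measured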
GRK2 confirm 2: human GRK2 inhibition confirmation, cherry pick 2 | bead-bound GRK2, FAM-aptamer displacement, flow cytometry | inhibition of aptamer binding, % at 10 µM | shares compounds with GRK2 aptamer HTS | 360 tested, under 10 active | AID 504782;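 active = inhibition of aptamer binding above 40%, about triple the noise seen with nonglowing compounds, on plates passing quality control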;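 also: negative values mostly come from compounds that fluoresce themselves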
Aptamer quench3: counter-screen for GRK2 aptamer inhibitors: fluorescent aptamer quenchers; shares compounds with GRK2 aptamer HTS; Streptavidin beads, FAM-RNA aptamer fluorescence quenching, flow cytometry; change in fluorescence (kMESF span), kMESF (test concentration not listed); 25 tested, under 10 active; AID 504819;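 active = compounds quenching the bead-bound labeled aptamer, with fluorescence dropping by more than 37 kMESF over the dose range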
FAM quench SP: aptamer fluorescence quenching in GRK2 counter-screen; shares compounds with GRK2 aptamer HTS; carboxyfluorescein RNA aptamer beads, flow cytometry quenching; stronger effect = lower value; fluorescence response vs DMSO, % at 10 µM; 360 tested, under 10 active; AID 588494;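 active = response vs DMSO under 50%, meaning signal dropped by over half, treated as fluorescence quencher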;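 also: labelled aptamer on streptavidin beads without GRK2 as a quench counter-screen; 100% = bead fluorescence of DMSO wells and lower means quenching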
FAM quench DR: aptamer fluorescence quenching in GRK2 powder counter-screen | fluorescence ratio to DMSO, % at 11.1 µM | Bead-bound FAM RNA aptamer fluorescence quenching, flow cytometry; stronger effect = lower value | shares compounds with GRK2 aptamer HTS | AID 588496 | 35 tested, under 10 active;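 active = compounds that dim the fluorescent label, raw bead signal shifting by over 33 units between lowest and highest dose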
Starred values were filed as active, the others as inactive; . = no result given. A selection: hits, their analogues and other compounds. The true share with any hit is near 1.3%.

SMILES	JMJD2C inh	GRK2 aptamer HTS	procasp3 activ	Lipid droplet	procasp7 counter	VLA-4 inh	GRK2 inh confirm	Aptamer quench SP	others
O=C(CCS(=O)(=O)c1ccc(Br)s1)Nc1ccccc1Br	11	88*	-5	-9	1	3	12	94	Aptamer quench=-5.6;FAM quench DR=98
COc1ccc(C(=O)C2CCCN(S(=O)(=O)N(C)C)C2)c(C)c1 (stereo unspecified)	11	2	1	-1	5	-8	.	.
CCOCCCNC(=O)CS(=O)(=O)Cc1nc(-c2cccc(OC)c2)oc1C	-3	56*	-6	2	6	-3	2	100
CC(=O)c1ccc(NC(=O)c2cccc(N3C(=O)c4ccccc4C3=O)c2)cc1	-27	48*	6	-1	10	4	.	.	GRK2 confirm 2=-254;FAM quench SP=101
CCCOc1ccc(C(F)(F)F)cc1NC(=O)CCc1c(C)noc1C	-9	0	3	.	6	0	.	.
C=CCC(CC(O)COCCC)C(=O)NNC(=S)Nc1ccccc1 (stereo unspecified)	-3	46*	-1	1	-4	6	-5	92
CCN(CC)S(=O)(=O)c1ccc(C(=O)OC2CCCCC2CN(C)C)cc1 (stereo unspecified)	-17	70*	-2	.	1	-8	-3	99
Cc1c(O)ccc(C(=O)CN2CCN(c3ccccc3)CC2)c1O	25	0	1	2	-3	-1	.	.
COc1ccc(N2CCN(C(=O)NC(=O)c3ccccc3)CC2)cc1	-4	57*	-1	-5	-2	-3	.	.	GRK2 confirm 2=5;FAM quench SP=96
CCC1Sc2ccc(S(=O)(=O)CCC(=O)Nc3c(Cl)cc(OC)cc3OC)cc2NC1=O (stereo unspecified)	-1	3	6	-8	5	11	.	.	GRK2 confirm 2=18;FAM quench SP=100
O=C(NCc1ccccc1)c1cccc(NC(=O)c2ccco2)c1	-7	2	-3	.	16	10	2	93
CNC(=S)N1CCn2cccc2C1c1ccc(F)cc1 (stereo unspecified)	1	0	8	-3	1	-2	.	.
CCOc1ccc(CN2CCN(Cc3c(C)nn(CC)c3C)CC2CCO)cc1 (stereo unspecified)	5	6	-3	10	3	6	.	.
Cc1ccc(C(=O)Nc2ccc(N3CCN(C)CC3)cc2)c(Cl)c1	-4	49*	3	-2	14	12	-3	92
O=C(Nc1cc(Cl)ccc1Cl)N1CCCC1	6	6	1	-2	-4	12	.	.
Cc1ccc(C(CNS(=O)(=O)c2ccccc2)N2CCN(C)CC2)cc1 (stereo unspecified)	-4	0	-5	.	5	-3	.	.	GRK2 confirm 2=6;FAM quench SP=99
O=c1onc(-c2ccccc2)n1-c1cc(Cl)cc(Cl)c1	18	1	-5	.	7	-14	.	.
Cc1cnc(C(=O)OCC(=O)N2c3ccccc3NC(=O)C2(C)C)cn1	-8	0	0	.	8	8	.	.
O=C(CCS(=O)(=O)c1ccc(Br)cc1)NCc1ccco1	1	63*	2	-7	-10	33	28	99	Aptamer quench=-2.9;Aptamer quench3=2
O=C(CCS(=O)(=O)c1ccc(Br)cc1)NCc1cccs1	8	94*	0	0	11	8	58*	96	Aptamer quench=2.1;Aptamer quench3=4.1;FAM quench DR=98
COC(=O)c1ccc(N=Cc2c(C(F)(F)F)[nH][nH]c2=O)cc1	-17	0	6	-2	2	4	.	.
O=C(CC(Cc1ccccc1)C(=O)O)Nc1ccc(Cl)c(Cl)c1 (stereo unspecified)	2	99*	-9	-9	6	14	-2	100
CCOC(=O)CC(NS(=O)(=O)c1ccc2[nH]cc(C(=O)O)c(=O)c2c1)c1ccc(OCC)c(OC)c1 (stereo unspecified)	2	89*	6	-67	1	-6	70*	100	Aptamer quench=-122
COc1ccc(S(=O)(=O)NC(C)C(=O)NCCN2CCOCC2)cc1Cl (stereo unspecified)	-6	0	4	1	4	-5	.	.
Cc1cc(C)c(OCCCCN2CCNCC2)c(C)c1	-3	0	-10	-9	16	5	.	.
SMILES	JMJD2C inh	GRK2 aptamer HTS	procasp3 activ	Lipid droplet	procasp7 counter	VLA-4 inh	GRK2 inh confirm	Aptamer quench SP	others
NNC(=O)c1ccc(N2CCc3ccccc32)c([N+](=O)[O-])c1	-9	19	4	10	-7	-6	.	.
COc1ccc(CCNC(=O)C(=O)NCC2OCCN2C(=O)c2ccc(Cl)cc2)cc1 (stereo unspecified)	-11	0	5	-2	-1	6	.	.
O=S(=O)(NCc1ccc(F)cc1)c1ccc(-c2cnc(C3CC3)o2)cc1	-39	51*	2	-28	3	-4	6	99
Cc1occc1C(=O)NCc1ccc2c(c1)OCO2	3	0	-3	-5	-13	-20	.	.
O=C(Nn1cnnc1)c1ccc(Cl)cc1[N+](=O)[O-]	-20	93*	2	6	4	21	-4	101
COc1ccc(NC(=O)CCS(=O)(=O)c2ccc(Br)s2)cc1	4	87*	2	-7	8	-7	43*	95	Aptamer quench=-2.3;FAM quench DR=97
CC(=O)Cn1c(=O)oc2ccccc21	20	0	5	-12	5	-8	.	.
COc1ccc(N(CC(=O)Nc2cccc(C)c2)S(=O)(=O)c2ccc(C)cc2)cc1OC	11	0	-4	-1	5	10	.	.
CCCCC1(C)OC(=O)C(=Cc2ccc(-c3ccc(Cl)c(C(=O)O)c3)o2)C(=O)O1 (stereo unspecified)	3	55*	-2	0	7	-3	-1	95
